{"source": "paper PMC4757811", "about": "(Biochemistry, 2015)", "key": {"Erk1/2 [1]": {"system": "Erk1/2", "experiment": "Erk1/2 phosphorylation in 293T cells, Western blot", "format": "cell-based", "conditions": "not serum starved", "procedure,_shortened": "(§1)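 293T cells (1×10^6) transfected 24 h after plating with Flag-tagged wild-type or mutant Brk using polyethylenimine. Lysed 48 h post-transfection in RIPA buffer (pH 7.5) with protease and phosphatase inhibitors, then SDS-PAGE and PVDF blotting.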"}, "Erk1/2 [2]": {"system": "Erk1/2", "format": "cell-based", "conditions": "293T cells, serum starved, 10 ng/mL EGF for 2.5 min", "procedure,_shortened": "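293T cells were PEI-transfected with Flag-Brk (wild-type or mutant) and serum-starved overnight. They were then stimulated with 10 ng/mL EGF for 2.5 min, lysed in RIPA buffer with inhibitors, and resolved by SDS-PAGE on PVDF. Blots were probed for phospho-Erk1/2 (Thr202/Tyr204), total Erk1/2 and Flag.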"}, "ErbB2": {"system": "ErbB2", "experiment": "ErbB2 interaction, co-immunoprecipitation", "format": "binding", "conditions": "293T cells cotransfected with ErbB2 and Brk; ErbB2 immunoprecipitated", "procedure,_shortened": "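Flag-tagged wild-type or mutant Brk and full-length ErbB2 were co-transfected into 293T cells with polyethylenimine (8 μL per μg DNA in 150 mM NaCl), 24 h after plating. Cells were lysed at 48 h in RIPA buffer with protease/phosphatase inhibitors. Lysate (1 mg/mL) was precleared on protein G agarose, then taken with 1 μg anti-ErbB2 (1 h, 4 °C) and protein G (4 h, 4 °C). After washing, blots were probed with anti-ErbB2 and anti-Flag.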"}, "MCF-10a cells": {"system": "MCF-10a cells", "experiment": "Growth of stable MCF-10a cells", "format": "cell-based", "conditions": "MCF-10a stable cells; compared to Brk WT"}, "β-catenin": {"system": "β-catenin", "experiment": "β-catenin phosphorylation and binding, immunoprecipitation from 293T cells", "format": "cell-based", "conditions": "293T cells coexpressing β-catenin; for binding to β-catenin (in words): Flag antibody; for phosphorylation of β-catenin (in words): anti-phosphotyrosine; for binding and phosphorylation of β-catenin (in words): compared to wild-type Brk", "procedure,_shortened": "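Flag-tagged β-catenin was coexpressed with Flag-Brk (wild-type or mutant) in 293T cells by PEI transfection, and lysates were made 48 h later in RIPA buffer. Lysate (1 mg/mL) was precleared on protein G agarose (1 h, 4 °C), incubated with 1 µg anti-β-catenin (1 h, 4 °C), then captured on protein G for 4 h at 4 °C. After three RIPA washes, SDS elution and blotting, membranes were probed with anti-phosphotyrosine and anti-β-catenin, then reprobed with anti-Flag for Brk association.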"}, "p130Cas": {"system": "p130Cas", "experiment": "Cas phosphorylation in 293T cells, Western blot", "format": "cell-based", "conditions": "293T cells cotransfected with Brk and Cas", "procedure,_shortened": "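293T cells were cotransfected with V5-His-tagged p130Cas and Flag-tagged wild-type or mutant Brk using polyethylenimine, then harvested 48 h later in RIPA buffer with inhibitors. Lysates were analysed by SDS-PAGE and PVDF Western blotting. Probes were anti-phospho-p130Cas (Tyr249), anti-p130Cas and anti-Flag.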"}, "SkBr3 cells": {"system": "SkBr3 cells", "experiment": "Growth of stable SkBr3 cells", "format": "cell-based"}, "Akt and Erk1/2": {"system": "Akt and Erk1/2", "experiment": "Akt and Erk1/2 activation in SkBr3 cells", "format": "cell-based", "conditions": "SkBr3 breast cancer cells"}, "Akt": {"system": "Akt", "experiment": "Akt phosphorylation in 293T cells, Western blot", "format": "cell-based", "conditions": "phospho-Akt (Ser473)", "procedure,_shortened": "as §1"}, "STAT3": {"system": "STAT3", "experiment": "STAT3 phosphorylation in 293T cells, Western blot", "format": "cell-based", "conditions": "compared to control cells or wild-type Brk", "procedure,_shortened": "as §1"}, "NIH-3T3 cells [3]": {"system": "NIH-3T3 cells", "experiment": "Anchored growth of stable NIH-3T3 cells", "format": "cell-based", "conditions": "NIH-3T3 stable cells, 20 000 cells plated in duplicate; hemocytometer", "procedure,_shortened": "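NIH-3T3 lines stably expressing wild-type or mutant Brk were made by MSCV-PIG retroviral infection with 8 µg/mL Polybrene. Selection used puromycin (2 µg/mL) from 48 h postinfection, and lines with equivalent GFP expression were used. Cells (20 000) were plated in duplicate in 12-well plates. At each time point over several days they were trypsinized and counted by hemocytometer. Representative of three experiments; standard deviations shown.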"}, "NIH-3T3 cells [4]": {"system": "NIH-3T3 cells", "experiment": "Nonanchored growth of stable NIH-3T3 cells", "format": "cell-based", "conditions": "NIH-3T3 stable cells, low attachment plates, day 6, triplicate", "procedure,_shortened": "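NIH-3T3 lines stably expressing Brk were made by retrovirus with puromycin selection and matched for GFP expression. Cells (20 000) were seeded in triplicate in 24-well low-attachment plates. On day 6 they were centrifuged, resuspended in trypsin and counted by hemocytometer. Representative of two experiments; standard deviations shown.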"}}, "data": [{"substance": "L16F: Brk mutant, SH3 domain, identified in clear cell renal cell carcinoma", "values": [{"measurement": "Erk1/2 phosphorylation (in words)", "setting": "Erk1/2 [1]", "value": "increased phosphorylation of Erk1/2 compared to wild-type Brk"}, {"measurement": "Erk1/2 phosphorylation after EGF stimulation (in words)", "setting": "Erk1/2 [2]", "value": "no appreciable difference between wild-type and L16F Brk following stimulation with EGF"}, {"measurement": "interaction with ErbB2 (in words)", "setting": "ErbB2", "value": "increased interaction with ErbB2 compared to wild-type Brk"}, {"measurement": "proliferation (in words)", "setting": "MCF-10a cells", "value": "reduced proliferation relative to wild-type Brk"}, {"measurement": "binding to β-catenin (in words)", "setting": "β-catenin", "value": "decreased interaction with the protein"}, {"measurement": "phosphorylation of β-catenin (in words)", "setting": "β-catenin", "value": "not able to phosphorylate β-catenin"}, {"measurement": "expression of Brk upon coexpression with Cas (in words)", "setting": "p130Cas", "value": "decreased expression"}, {"measurement": "phosphorylation of Cas (in words)", "setting": "p130Cas", "value": "decreased phosphorylation of Cas"}]}, {"substance": "L343F: Brk mutant, kinase domain, identified in cutaneous squamous cell carcinoma", "values": [{"measurement": "anchored or nonanchored cell growth (in words)", "setting": "SkBr3 cells", "value": "no increase in anchored or nonanchored cell growth"}, {"measurement": "activation of Akt and Erk1/2 (in words)", "setting": "Akt and Erk1/2", "value": "increased activation of both Akt and Erk1/2"}, {"measurement": "binding and phosphorylation of β-catenin (in words)", "setting": "β-catenin", "value": "greater binding and phosphorylation of β-catenin as compared to wild-type Brk"}, {"measurement": "phosphorylation of Cas (in words)", "setting": "p130Cas", "value": "greater phosphorylation of Cas compared to wild-type Brk"}]}, {"substance": "N317S: Brk mutant, kinase domain, identified in ovarian carcinoma", "values": [{"measurement": "Erk1/2 phosphorylation (in words)", "setting": "Erk1/2 [1]", "value": "still phosphorylated"}, {"measurement": "Akt phosphorylation (in words)", "setting": "Akt", "value": "still phosphorylated"}, {"measurement": "phosphorylation of STAT3 (in words)", "setting": "STAT3", "value": "decrease in phosphorylation of STAT3"}, {"measurement": "binding to β-catenin (in words)", "setting": "β-catenin", "value": "bound normally to β-catenin"}, {"measurement": "phosphorylation of β-catenin (in words)", "setting": "β-catenin", "value": "unable to phosphorylate the protein"}]}, {"substance": "P450L: Brk mutant, C-terminal tail adjacent to the inhibitory tyrosine, identified in pancreatic cancer", "values": [{"measurement": "anchored cell growth (in words)", "setting": "NIH-3T3 cells [3]", "value": "did not survive past Day 6"}]}, {"substance": "R131L: Brk mutant, SH2 domain, found in gastric cancer", "values": [{"measurement": "binding and phosphorylation of β-catenin (in words)", "setting": "β-catenin", "value": "greater binding and phosphorylation of β-catenin as compared to wild-type Brk"}, {"measurement": "phosphorylation of Cas (in words)", "setting": "p130Cas", "value": "greater phosphorylation of Cas compared to wild-type Brk"}]}, {"substance": "V253M: Brk mutant, kinase domain, identified in head and neck squamous cell carcinoma", "values": [{"measurement": "phosphorylation of STAT3 (in words)", "setting": "STAT3", "value": "decrease in phosphorylation of STAT3"}]}, {"substance": "WT: Flag-tagged wild-type full length Brk (PTK6)", "values": [{"measurement": "nonanchored cell growth (in words)", "setting": "NIH-3T3 cells [4]", "value": "increase in nonanchored growth"}, {"measurement": "anchored cell growth (in words)", "setting": "NIH-3T3 cells [3]", "value": "increased cell growth compared to empty vector cells"}]}]}
